TAAR1 agonist – human TAAR1 agonists, primary screen, Fluo-8 calcium fluorescence, CHO RD-HGA16 cells | vehicle wells 0%, saturating PEA agonist 100% | activation, % at 3 µM | 360,000 compounds, 0.99% hits | AID 624467, 2012;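 active = activation above the mean activation of all test compounds in the run plus 3 SD, cut at about 38% in these data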
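System: CHO-derived RD-HGA16 cells with stable Gα16 and human TAAR1 / Times: 17-24 h plating, Fluo-8 75 min 37 °C, 30 min RT / Technique: calcium-sensitive Fluo-8 signal, excitation 470-495, emission 515-575 nm / Measure: % activation relative to PEA EC100 response / Benchmarks: DMSO and PEA EC100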
CHO parental Ca – ATP-evoked calcium signal inhibitors, parental CHO, primary screen, counter-screen for OX1R antagonist project, cell-based, fluorescence, Fluo-8 calcium dye; parental CHO-K1, ATP-induced calcium, Fluo-8 fluorescence; inhibition, % at 5.6 µM; 330,000 compounds, 0.63% hits; AID 463079, 2010;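 active = inhibition above that plate's mean sample inhibition plus 3 SD, cut at about 26% in these data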;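 note: 0% = ATP-challenged DMSO wells and 100% = DMSO wells without ATP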
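Assay system – parental CHO cells · Reagent – ATP stimulus · Detection – intracellular calcium via Fluo-8 no-wash fluorescent dye · Evaluation – percent inhibition of ATP-evoked calcium rise, normalized to controls · Controls – ATP wells versus no-ATP DMSO wells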
TAAR1 antagonist – human TAAR1 antagonists, primary screen, Fluo-8 calcium fluorescence, CHO RD-HGA16 cells; Trace amine-associated receptor 1 (Homo sapiens), Q96RJ0; antagonist; inhibition, % at 3 µM; 360,000 compounds, 1.5% hits;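 active = inhibition above a per-plate cutoff, the mean inhibition of test compounds on that plate plus 3 SD, cut at about 49% in these data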;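 note: 0% = DMSO plus EC80 beta-PEA response and 100% = DMSO alone without agonist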
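Test system – hTAAR1-expressing CHO RD-HGA16 cells, Gα16-coupled · Reagent – β-PEA at EC80 concentration, post-compound challenge · Compound dosing – 3 µM, single point · Timing – 140 s kinetic read after compound, 140 s after agonist · Detection – Fluo-8 intracellular calcium dye fluorescence, real-time kinetic reads · Control set – DMSO and EC80 PEA controls · Repeats – n of 1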
OX1R antag-1 – OX1R (HCRTR1) antagonists, primary screen, fluorescence, CHO/OX1R cells, Fluo-8 calcium, orexin A | Orexin/Hypocretin receptor type 1 (Homo sapiens), O43613 | Fluo-8 calcium fluorescence | inhibition, % at 5 µM | 330,000 compounds, 0.43% hits | AID 434989, 2010;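 active = inhibition above its plate's threshold, mean inhibition of all tested compounds on the plate plus 3 SD, cut at about 37% in these data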;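 note: 0% = orexin A challenge wells and 100% = SB-334867-A antagonist wells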
Target sequence (O43613 whole entry, looked up): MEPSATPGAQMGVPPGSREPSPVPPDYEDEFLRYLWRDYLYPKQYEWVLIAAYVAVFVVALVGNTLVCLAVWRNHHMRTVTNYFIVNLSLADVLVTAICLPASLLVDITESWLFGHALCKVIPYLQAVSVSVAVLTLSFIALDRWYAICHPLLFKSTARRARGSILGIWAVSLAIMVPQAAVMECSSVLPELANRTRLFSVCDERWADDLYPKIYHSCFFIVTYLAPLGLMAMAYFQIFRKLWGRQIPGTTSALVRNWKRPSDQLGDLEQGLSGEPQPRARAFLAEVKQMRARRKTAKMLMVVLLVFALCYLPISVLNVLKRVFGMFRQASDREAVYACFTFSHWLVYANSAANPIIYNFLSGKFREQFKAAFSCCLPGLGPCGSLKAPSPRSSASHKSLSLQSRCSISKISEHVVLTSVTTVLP
OX1R antag-2 – antagonists of human orexin 1 receptor (OX1R); AID 485270, 2010; inhibition, % at 6.6 µM; Orexin/Hypocretin receptor type 1 (Homo sapiens), O43613; OX1R-expressing cells, FRET antagonist read-out; 330,000 compounds, 1.8% hits; in the data active = inhibition mostly above about 38%, no sharp cut-off; inactive = mostly below about 40%;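 note: 0% = agonist challenge alone and 100% = reference antagonist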
NTR1 ag – agonists of human NTR1, primary screen, imaging, U2OS cells, beta-arrestin-GFP, high content. NTR1-U2OS beta-arrestin-GFP spot imaging, agonist mode. activation, % at 20 µM. 330,000 compounds, 0.17% hits. AID 493036, 2011;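 active = activation at or above 40% of the spot to cytoplasm intensity ratio, with at least 20 cells analyzed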;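 note: 0% = DMSO without peptide and 100% = 100 nM NTR1 peptide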
* marks the source's active call; other numbers are inactive results. Hits are enriched below; roughly 4% of the tested compounds scored in any of these assays.

O=C(COC(=O)c1ccccc1-c1ccccc1[N+](=O)[O-])c1ccccc1 was read as TAAR1 agonist 10, CHO parental Ca 18, TAAR1 antagonist 56*, OX1R antag-1 0, OX1R antag-2 30 and NTR1 ag 1.
`Cc1[nH]c2ccccc2c1SCC(=O)O` gave TAAR1 agonist 15, CHO parental Ca -11, TAAR1 antagonist -9, OX1R antag-1 -9, OX1R antag-2 14 and NTR1 ag -1.
`Cc1ccc(Cl)cc1N1CCN(C(=O)c2ccc(NS(=O)(=O)c3c(C)noc3C)cc2)CC1` gave TAAR1 agonist 1, CHO parental Ca 44*, TAAR1 antagonist 27, OX1R antag-1 26, OX1R antag-2 41 and NTR1 ag 4.
Screening CC(=O)N(C1=C(N)C(=O)c2ccccc2C1=O)c1ccccc1 returned TAAR1 agonist 0, CHO parental Ca -3, TAAR1 antagonist -24, OX1R antag-1 -12, OX1R antag-2 46* and NTR1 ag 4.
`O=C(Nc1c(-c2ccccc2)nc2ccccn12)c1ccco1` gave TAAR1 agonist 10, CHO parental Ca -20, TAAR1 antagonist -3, OX1R antag-1 -23, OX1R antag-2 10 and NTR1 ag -3.
For COc1ccc(NC(=O)[C@@H]2CCCN2S(=O)(=O)c2ccccc2F)cc1S(=O)(=O)N1CCCCC1 the results were TAAR1 agonist 8, CHO parental Ca -20, TAAR1 antagonist 20, OX1R antag-1 23, OX1R antag-2 32 and NTR1 ag 1.
COc1ccc2cc3cc(C(=O)N4CCN(c5ccccn5)CC4)oc3nc2c1 was read as TAAR1 agonist 3, CHO parental Ca -18, TAAR1 antagonist 1, OX1R antag-1 -28, OX1R antag-2 13 and NTR1 ag 9.
For O=C(COC(=O)Cc1ccccc1[N+](=O)[O-])NNC(=O)c1ccc([N+](=O)[O-])cc1 the results were TAAR1 agonist 3, CHO parental Ca -5, TAAR1 antagonist -11, OX1R antag-1 -13, OX1R antag-2 36* and NTR1 ag 0.
O=C(C(=O)N1CCN(C(=O)Cc2ccccc2)CC1)c1cccc(C(F)(F)F)c1 was read as TAAR1 agonist 5 and TAAR1 antagonist -38.
Cc1cc(C)n2nc(SCC(=O)Nc3ccc(F)c(F)c3F)nc2n1 was read as TAAR1 agonist 0, CHO parental Ca -7, TAAR1 antagonist 2, OX1R antag-1 -24, OX1R antag-2 1 and NTR1 ag -1.
`CCN(CC)c1cc(NCCO)c([N+](=O)[O-])c2nonc12` gave TAAR1 agonist 3, CHO parental Ca -13, TAAR1 antagonist -21, OX1R antag-1 -25, OX1R antag-2 53* and NTR1 ag -1.
For CCCCn1c(N)c(N(CCOC)C(=O)c2ccc(NC3CC3)c([N+](=O)[O-])c2)c(=O)[nH]c1=O the results were TAAR1 agonist 0, CHO parental Ca -33, TAAR1 antagonist -12, OX1R antag-1 -18, OX1R antag-2 47* and NTR1 ag 0.
COCCCNCCCOc1ccc(C(C)(C)c2ccccc2)cc1 was read as TAAR1 agonist 30, CHO parental Ca -9, TAAR1 antagonist -22, OX1R antag-1 -14, OX1R antag-2 5 and NTR1 ag 1.
Screening O=C(Nc1cccc(Cl)c1)NN(c1ccccc1)C1CCS(=O)(=O)C1 (stereo not drawn) returned TAAR1 agonist 7 and TAAR1 antagonist 18.
`COc1cc2c(cc1OC)C(c1cc(C)ccc1C)CC(=O)N2` (stereo not drawn) gave TAAR1 agonist 3, TAAR1 antagonist -13 and NTR1 ag 1.
O=S(=O)(c1ccccc1)c1ccc(N2CCCCCC2)cc1 was read as TAAR1 agonist 8, CHO parental Ca 37*, TAAR1 antagonist -3, OX1R antag-1 -17, OX1R antag-2 24 and NTR1 ag 1.
CC(=O)OC[C@]12CC[C@H]3[C@@](C)(CC[C@H]4C(C)(C)CCC[C@]34C)[C@@H]1C[C@H](C1=CC(=O)O[C@@H]1OC(C)=O)O2 was read as CHO parental Ca 64*, OX1R antag-1 19, OX1R antag-2 0 and NTR1 ag 8.
Screening CCOCCCNc1nc2c(C)cccn2c(=O)c1/C=C1\SC(=S)N(C(C)CC)C1=O (stereo not drawn) returned TAAR1 agonist 12, CHO parental Ca 26, TAAR1 antagonist -2, OX1R antag-1 45*, OX1R antag-2 0 and NTR1 ag 16.
Screening COc1ccc(/C=C2\Oc3cc(OCC(=O)N4CCC[C@H]4C(=O)O)ccc3C2=O)cc1OC returned CHO parental Ca -11, OX1R antag-1 -4, OX1R antag-2 51* and NTR1 ag -1.
Screening COC(=O)C1=C(C)N(Cc2ccccc2C(F)(F)F)C(=NCc2ccc3c(c2)OCO3)NC1c1ccc(Cl)cc1 (stereo not drawn) returned TAAR1 agonist 17 and TAAR1 antagonist 10.
`CC(C)n1ncc2c(C(=O)Nc3ccccc3SCC(N)=O)cc(C3CC3)nc21` gave TAAR1 agonist 13 and TAAR1 antagonist 49*.
C[C@H](O)[C@@H]1C(=O)N2CCc3c([nH]c4ccccc34)[C@@H]2C[C@@H]1N(C)C(=O)OCc1ccccc1 was read as TAAR1 agonist 8 and TAAR1 antagonist 8.
CN(C)C(=O)CSc1nnc(-c2cc(-c3cccs3)nc3ccccc23)o1 was read as TAAR1 agonist 15, CHO parental Ca -34, TAAR1 antagonist 50*, OX1R antag-1 -9, OX1R antag-2 37 and NTR1 ag 6.
For CCCN1C=CC(=C/C=C(\C#N)C(=O)OCC)C=C1 the results were CHO parental Ca 33*, OX1R antag-1 36, OX1R antag-2 73* and NTR1 ag -2.
`CC(=O)Cc1nsc(NC(=O)c2ccc(-c3ccc(F)cc3)o2)n1` gave TAAR1 agonist 3, CHO parental Ca -19, TAAR1 antagonist -24, OX1R antag-1 8, OX1R antag-2 61* and NTR1 ag 1.
Screening Cc1nnc(N2C(=O)c3cccc4cccc(c34)C2=O)s1 returned TAAR1 agonist 6, CHO parental Ca 9, TAAR1 antagonist 2, OX1R antag-1 -5, OX1R antag-2 59* and NTR1 ag 1.
`C=CCn1c(=N)c(C(=O)NCCCOC)cc2c(=O)n3cc(C)ccc3nc21` gave TAAR1 agonist 4, CHO parental Ca -10, TAAR1 antagonist -2, OX1R antag-1 -10, OX1R antag-2 58* and NTR1 ag 1.
`CC1(Cc2ccc(F)cc2)C(=O)Nc2ccc(-c3cccnc3)cc21` (stereo not drawn) gave TAAR1 agonist 1 and TAAR1 antagonist -12.
COC(=O)/C(=C\c1ccc([N+](=O)[O-])o1)NC(=O)c1ccccc1 was read as TAAR1 agonist 1, CHO parental Ca 2, TAAR1 antagonist 18, OX1R antag-1 -4, OX1R antag-2 69* and NTR1 ag 13.

Screening results (PubChem)
